The list is not random: actives were taken first. Their share in the collection is about 3.6%.
T cruzi inh: inhibitors of intracellular T. cruzi growth, primary screen, luminescence, NIH3T3 host cells. T. cruzi beta-gal in NIH3T3, 90 h. inhibition, % (test concentration not listed). 1.4% of 300,000 active. AID 1885, 2009;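 active = mean inhibition across valid replicates above about 55%, limit read from the data; inconclusive = mean below that limit but half or more replicates reach it; inactive = mean below it, under half of replicates reach it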;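 note: signal also drops with host cell toxicity which is not excluded here; higher percent means less beta-gal luminescence so fewer parasites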
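Assay system: NIH/3T3 fibroblasts plus reporter T. cruzi. Amount: NIH/3T3 cells, 5,000 per well. Buffer or medium: DMEM, 2% fetal bovine serum. Doses: compound pinned at 50 nL/well, DMSO. Schedule: ≥90 h infection period, 3 h prior cell attachment. Signal: luminescent β-galactosidase signal after 60 min lysis. Read-out: parasite load inhibition, %.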
HIF act: HIF pathway transcriptional activators, primary screen, cell-based, U2OS HRE-luciferase, luminescence. U2OS HRE-luciferase reporter; normalized: DMSO 0%, desferrioxamine 100%. 0.32% of 300,000 active. activation, % at 7.5 µM (by protocol);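 active = mean activation of at least 10% of the iron chelator positive control signal, with at least half of replicates also reaching 10%; inconclusive = mean and replicate majority disagree about reaching 10%; inactive = mean and most replicates under 10%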
PfHsp90 set2: growth inhibition of PfHsp90-expressing yeast, primary screen, antimalarial PfHsp90 inhibitor project, S. cerevisiae, BacTiter-Glo luminescence, single point, set 2; inhibition, % at 9.4 µM; 0.32% of 310,000 active; BacTiter-Glo ATP, 48 h; yeast lacking PDR1 and PDR3 efflux regulators;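 active = every replicate shows inhibition above about 80%, whatever the replicate mean, limit read from the data; inconclusive = mean inhibition reaches the set limit but some replicate falls short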
CSC inhib: cancer stem cell viability inhibitors, primary screen, luminescence; cancer stem cell-like cells viability; inhibition, % at 7.5 µM; 1.1% of 300,000 active; in the data active = inhibition above about 75%; inconclusive = no clear call, values can overlap the other calls; tested in HMLE shEcad cells
SKKanGAS inh: S. pyogenes SKKanGAS growth inhibitors in kanamycin, primary screen, streptokinase expression inhibitor project, SKKanGAS strain, BacTiter-Glo luminescence | 1.3% of 300,000 active | AID 1662, 2009 | 6 h | inhibition, % at 7.5 µM;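 active = mean replicate score, as percent of positive control median, at least 50; inconclusive = mean below 50 but one replicate at or above 50; inactive = mean and every replicate below 50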;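 note: strain carries kanamycin resistance gene driven by streptokinase promoter and grows in 40 µg/ml kanamycin; loss of luminescence reflects streptokinase promoter inhibition or plain growth inhibition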
Beta apoptosis: inhibitors of cytokine-induced beta cell apoptosis, primary screen, luminescence. INS-1E cytokine-induced death, ATP luminescence, 48 h; percent of positive-control rescue, neutral wells zero. protection from apoptosis, % (concentration not given with the values). 0.8% of 300,000 active;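 active = Every replicate reaches about 75%, or at least half do and their mean reaches it too, limit read from the data; inconclusive = At least half of replicates reach the limit but their mean does not; inactive = Under half of replicates reach the limit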;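 note: higher means more ATP so stronger rescue from cytokine killing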
Hits are given with their value; n = inactive; u = inconclusive; x = no result shown.

SMILES	T cruzi inh	HIF act	PfHsp90 set2	CSC inhib	SKKanGAS inh	Beta apoptosis
COCC(=O)N1CCC2CC1c1cc(Cl)ccc12 (stereo not drawn)	x	x	n	x	x	x
O=c1ccc2cc(S(=O)(=O)Nc3ccc(Br)cc3)ccc2o1	n	n	n	n	n	n
Oc1ccc(N=Nc2ccc3c(c2)OCCO3)c(O)c1	n	n	n	84.5	n	n
CCC(=O)Oc1ccc(-c2nc(-c3cccnc3)no2)cc1	n	n	x	n	56	n
O=[N+]([O-])c1cccc(/C=N/Nc2nc(N3CCCCC3)nc(N3CCCCC3)n2)c1	n	n	n	n	52	n
COc1cccc(-n2c(SCC(=O)N3CCOCC3)nc3c([nH]c4ccccc43)c2=O)c1	n	457	n	n	n	n
COc1ccc(/C=C/c2c(-c3ccc(OC)cc3)oc3ccccc23)cc1	n	n	n	n	n	n
Cc1ccccc1CS(=O)(=O)c1nnc([C@H](CC(C)C)NC(=O)OC(C)(C)C)o1	n	n	u	x	n	n
CCc1ccc(/C=C2\SC(=S)N(CCCC(=O)Nc3ccccc3C(=O)O)C2=O)cc1	n	n	n	n	66	n
Cc1cc(C)c2nc(NNC(=O)c3ccc(S(=O)(=O)N4CC(C)CC(C)C4)cc3)sc2c1 (stereo not drawn)	62	n	n	118	82	106
COc1cc(C(=O)N/N=C(\C)c2ccccn2)cc(OC)c1OC	n	n	n	n	n	82.8
CCOC(=O)C(CC)(CC)C(=O)/C=C/c1ccc(Br)cc1	n	n	n	x	n	n
Nc1nc(=S)c2ncn(C3CCCCC3)c2[nH]1	x	x	n	x	x	x
Cc1ccc(NC(=O)Cn2c(=O)c(C)nc3ccccc32)cc1	n	n	x	n	n	n
COc1ccc(OC)c(C(=O)CSc2nccc(-c3ccc(Br)cc3)n2)c1	n	n	n	79	n	n
O=[N+]([O-])c1cccnc1N1CCC(c2cc(-c3ccc(Cl)cc3Cl)n[nH]2)CC1	n	n	n	106.0	80.4	n
COc1cc(O)c(CC=C(C)C)c(O)c1C(=O)CCc1ccc(O)cc1	n	n	n	n	98	x
C/C(=C\c1ccc(N)cc1)c1nc2ccccc2[nH]1	n	n	n	n	n	n
O=C(c1ccc([N+](=O)[O-])o1)N1CCN(c2nc3c(Cl)cccc3s2)CC1	59	n	n	n	n	x
Cc1ccc2nc(-c3ccccc3)cn2c1	n	n	n	n	n	n
COc1cc(OC)cc(C(=O)Nc2cccc3cccnc23)c1	n	n	n	n	n	n
CCCCSc1nc(C)cc(SCC(=O)N/N=C/c2cccc(OC)c2O)n1	n	21.0	n	u	69.8	n
O=C(O)c1ccccc1-c1ccccc1C(=O)Nc1cccc(O)c1	n	n	n	n	n	n
O=C(NCC1CCCO1)C(c1cccs1)N(Cc1ccccc1Cl)C(=O)c1ccc(-c2ccccc2)[nH]1 (stereo not drawn)	74.2	n	n	x	n	x
CCC(C)Sc1ccc([C@H]2N[C@@](C)(C(=O)OC)[C@H]3C(=O)N(CC)C(=O)[C@@H]23)cc1OC (stereo partly drawn)	x	x	n	n	x	n
SMILES	T cruzi inh	HIF act	PfHsp90 set2	CSC inhib	SKKanGAS inh	Beta apoptosis
Cc1cccc(N(CC(O)CON=C2c3ccccc3-c3ccccc32)S(C)(=O)=O)c1 (stereo not drawn)	60	n	n	n	n	n
CC(C)=CCc1c(-c2ccc(O)cc2O)oc2cc3c(c(O)c2c1=O)C=CC(C)(C)O3	n	n	x	n	107	n
Cc1onc(-c2c(F)cccc2Cl)c1C(=O)NCc1ccc2c(c1)OCO2	n	n	n	n	59	n
COC(=O)c1c[nH]c2c1-c1cc(C(=O)OCc3ccccc3)n(S(=O)(=O)c3ccc(C)cc3)c1C(=O)C2=O	x	x	n	x	x	x
COc1ccc([C@H]2[C@@H]3C=CCC[C@@]3(C)C(=O)N2Cc2ccccc2)cc1Cl	n	n	x	n	n	n
COc1ccc(CN2CCN(Cc3nc4ccccc4s3)CC2CCO)c(C)c1C (stereo not drawn)	61	n	n	n	n	n
Cc1ccccc1C(=O)N1CCN(c2ccc(NC(=S)NC(=O)c3ccco3)cc2)CC1	n	n	n	n	n	n

High-throughput results deposited in PubChem by Broad Institute.
